Results: ChEMBL document CHEMBL5230171, “Expanding the structure-activity relationships of alkynyl diphenylurea scaffold as promising antibacterial agents” (RSC Med Chem, 2023)
The source made the active and inactive calls.

Experiments:
Staphylococcus aureus [1] = assay: Induction of drug resistance in methicillin resistant Staphylococcus aureus NRS384 USA300 assessed as fold change in MIC measured from passage 5 to 14 by broth microdilution method; format: functional
Method in brief: (§1)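 Multi-step resistance in MRSA USA300 over 14 consecutive passages, with rifampicin as the control antibiotic. The MIC was determined by broth microdilution at each passage. Resistance was defined as a greater than four-fold rise over the initial MIC.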

Staphylococcus aureus [2] = assay: Induction of drug resistance in methicillin resistant Staphylococcus aureus NRS384 USA300 assessed as fold change in MIC measured after 4 passages by broth microdilution method; format: functional; method in brief: as §1
Staphylococcus aureus [3] = assay: Antibacterial activity against methicillin resistant Staphylococcus aureus 123 assessed as inhibition of bacterial growth at 0.5 ug/ml incubated for 18 to 20 hrs by CLSI protocol based broth microdilution method; format: functional, organism-based; conditions: dose 0.5 µg/ml, time 18-20 hrs
Staphylococcus aureus [4] = assay: Antibacterial activity against methicillin resistant Staphylococcus aureus 384 assessed as inhibition of bacterial growth at 0.5 ug/ml incubated for 18 to 20 hrs by CLSI protocol based broth microdilution method; format: functional, organism-based; conditions: dose 0.5 µg/ml, time 18-20 hrs
Staphylococcus aureus [5] = assay: Antibacterial activity against methicillin resistant Staphylococcus aureus 119 assessed as inhibition of bacterial growth at 0.5 ug/ml incubated for 18 to 20 hrs by CLSI protocol based broth microdilution method; format: functional, organism-based; conditions: dose 0.5 µg/ml, time 18-20 hrs
Staphylococcus aureus [6] = assay: Antibacterial activity against methicillin resistant Staphylococcus aureus 385 assessed as inhibition of bacterial growth at 0.5 ug/ml incubated for 18 to 20 hrs by CLSI protocol based broth microdilution method; format: functional, organism-based; conditions: dose 0.5 µg/ml, time 18-20 hrs
Staphylococcus aureus [7] = assay: Antibacterial activity against methicillin resistant Staphylococcus aureus 386 assessed as inhibition of bacterial growth at 0.5 ug/ml incubated for 18 to 20 hrs by CLSI protocol based broth microdilution method; format: functional, organism-based; conditions: dose 0.5 µg/ml, time 18-20 hrs
Staphylococcus aureus [8] = assay: Antibacterial activity against vancomycin resistant Staphylococcus aureus 10 assessed as inhibition of bacterial growth at 0.5 ug/ml incubated for 18 to 20 hrs by CLSI protocol based broth microdilution method; format: functional, organism-based; conditions: dose 0.5 µg/ml, time 18-20 hrs
Staphylococcus aureus [9] = assay: Antibacterial activity against vancomycin resistant Staphylococcus aureus 12 assessed as inhibition of bacterial growth at 0.5 ug/ml incubated for 18 to 20 hrs by CLSI protocol based broth microdilution method; format: functional, organism-based; conditions: dose 0.5 µg/ml, time 18-20 hrs
Staphylococcus aureus [10] = assay: Antibacterial activity against vancomycin resistant Staphylococcus aureus 9 assessed as inhibition of bacterial growth at 0.5 ug/ml incubated for 18 to 20 hrs by CLSI protocol based broth microdilution method; format: functional, organism-based; conditions: dose 0.5 µg/ml, time 18-20 hrs
Staphylococcus aureus [11] = assay: Antibacterial activity against methicillin sensitive Staphylococcus aureus 107 assessed as inhibition of bacterial growth at 0.5 ug/ml incubated for 18 to 20 hrs by CLSI protocol based broth microdilution method; format: functional, organism-based; conditions: dose 0.5 µg/ml, time 18-20 hrs
Method in brief: (§2)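 Staphylococcal and E. coli strains were diluted from a 0.5 McFarland suspension in cation-adjusted Mueller Hinton broth to ~5 × 10^5 CFU mL−1. They were incubated with serial dilutions of test agent in broth microdilution, and the MIC was recorded.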

Staphylococcus aureus [12] = assay: Antibacterial activity against methicillin sensitive Staphylococcus aureus 6538 assessed as inhibition of bacterial growth at 0.5 ug/ml incubated for 18 to 20 hrs by CLSI protocol based broth microdilution method; format: functional, organism-based; conditions: dose 0.5 µg/ml, time 18-20 hrs; method in brief: as §2
Vero = assay: Cytotoxicity against African green monkey Vero cells assessed as reduction in cell viability at 64 ug/ml incubated for 24 hrs by MTS assay; format: toxicity, cell-based; conditions: chlorocebus sabaeus, dose 64 µg/ml
Method in brief: (§3)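 Vero or HaCaT cells were exposed to 32, 64 and 128 μg mL−1 compound in triplicate for 24 h at 37 °C, 5% CO2, with a DMSO control. MTS was then added for 4 h and OD490 read. Analysis used two-way ANOVA with Dunnett's post hoc test (p < 0.05).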

[13] = Cytotoxicity against human HaCaT cells assessed as tolerance by measuring cell viability upto 128 ug/ml incubated for 24 hrs by MTS assay relative to control; format: toxicity, cell-based; conditions: up to 128 µg/mL, read-out: Activity; method in brief: as §3
Staphylococcus aureus [14] = assay: Antibacterial activity against methicillin resistant Staphylococcus aureus NRS384 USA300 assessed as inhibition of bacterial growth incubated for 18 to 20 hrs by CLSI protocol based broth microdilution method; format: functional; conditions: time 18-20 hrs
Method in brief: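 Broth microdilution against staphylococcal clinical isolates. Each strain was prepared as a 0.5 McFarland suspension and diluted in cation-adjusted Mueller Hinton broth to ~5 × 10^5 CFU mL−1. Serial dilutions of test agents in DMSO stock were incubated with the bacteria, and the MIC was recorded.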

Clostridioides difficile = assay: Antibacterial activity against Clostridioides difficile ATCC BAA 1870 assessed as inhibition of bacterial growth incubated for 18 to 20 hrs by CLSI protocol based broth microdilution method; format: functional; conditions: time 18-20 hrs
Method in brief: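 C. difficile was diluted from a 0.5 McFarland suspension in BHI supplemented with hemin and vitamin K. It was incubated with serial dilutions of test agent in broth microdilution, and the MIC was recorded.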

Escherichia coli = assay: Antibacterial activity against Escherichia coli JW55031 assessed as inhibition of bacterial growth incubated for 18 to 20 hrs by CLSI protocol based broth microdilution method; format: functional; conditions: time 18-20 hrs; method in brief: as §2
[15] = Cytotoxicity against African green monkey Vero cells assessed as tolerance by measuring cell viability upto 128 ug/ml incubated for 24 hrs by MTS assay relative to control; format: toxicity, cell-based; conditions: chlorocebus sabaeus, up to 128 µg/mL, read-out: Activity; method in brief: as §3
[16] = Cytotoxicity against human HaCaT cells assessed as tolerance by measuring cell viability at 64 ug/ml incubated for 24 hrs by MTS assay relative to control; format: toxicity, cell-based; conditions: at 64 µg/mL, read-out: Activity; method in brief: as §3
Staphylococcus aureus [17] = assay: Antibacterial activity against methicillin resistant Staphylococcus aureus NRS384 USA300 infected in Balb/c mouse model of skin infection assessed as healing administered topically twice daily for three consecutive days from day 4 to 6 and measured 24 hrs post last dose; format: functional, organism-based; conditions: route top, time 4.0 day
Method in brief: (§4)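 Mice were anesthetized with 2,2,2-tribromoethanol and injected subcutaneously with 100 μL containing 2 × 10^9 CFU MRSA USA300 in 0.5% HPMC in saline. Topical treatment used a petroleum jelly vehicle, with a fusidic acid positive control. Lesions were photographed 24 h after the last dose. A ~1.5 cm2 skin patch (homogenized in 1 mL saline) and the spleen (in 0.5 mL) were serially diluted and plated on MSA at 37 °C overnight for CFU.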

Staphylococcus aureus [18] = assay: (§5) Antibacterial activity against methicillin resistant Staphylococcus aureus NRS384 USA300 infected in Balb/c mouse model of skin infection assessed as reduction in inflammation administered topically twice daily for three consecutive days from day 4 to 6 and measured 24 hrs post last dose; format: functional, organism-based; conditions: route top, time 4.0 day; method in brief: as §4
Staphylococcus aureus [19] = assay: as §5, with “bacterial burden in skin lesions” for “inflammation”; format: functional; conditions: route top; time 4 day; method in brief: as §4

Compound	Activity (Staphylococcus aureus [3])	Activity (Staphylococcus aureus [4])	Activity (Staphylococcus aureus [5])	Activity (Staphylococcus aureus [6])	Activity (Staphylococcus aureus [7])	Activity (Staphylococcus aureus [8])	Activity (Staphylococcus aureus [9])	Activity (Staphylococcus aureus [10])	Activity (Staphylococcus aureus [11])	Activity (Staphylococcus aureus [12])	other results
CO[C@H]1/C=C/O[C@@]2(C)Oc3c(C)c(O)c4c(O)c(c(/C=N/N5CCN(C)CC5)c(O)c4c3C2=O)NC(=O)/C(C)=C\C=C\[C@H](C)[C@H](O)[C@@H](C)[C@@H](O)[C@@H](C)[C@H](OC(C)=O)[C@@H]1C [RIFAMPIN]	–	–	–	–	–	–	–	–	–	–	fold change (FC) (Staphylococcus aureus [1]): 15; fold change (FC) (Staphylococcus aureus [2]): >4
C/C(=N\NC(=N)N)c1ccc(NC(=O)Nc2ccc(C#CC(C)(C)O)cc2)cc1	Active	Active	Active	Active	Active	Active	Active	Active	Active	Active	Activity (Vero): Non-Toxic; viability at 24 h [13]: 100%
C/C(=N\NC(=N)N)c1ccc(NC(=O)Nc2ccc(C#CC3CC3)cc2)cc1	–	–	–	–	–	–	–	–	–	–	MIC (Staphylococcus aureus [14]): ≥ 64 µg/mL; MIC (Clostridioides difficile): ≥ 64 µg/mL; MIC (Escherichia coli): ≥ 64 µg/mL
C/C(=N\NC(=N)N)c1ccc(NC(=O)Nc2ccc(C#CC3(N)CCCCC3)cc2)cc1	Active	Active	Active	Active	Active	Active	Active	Active	Active	Active	viability at 24 h [15]: 100%; viability at 24 h, 64 ug/ml [16]: 100%
CC(=O)O[C@H]1C[C@@]2(C)[C@@H](C[C@@H](O)[C@H]3[C@@]4(C)CC[C@@H](O)[C@@H](C)[C@@H]4CC[C@@]32C)/C1=C(\CCC=C(C)C)C(=O)O [FUSIDIC ACID]	–	–	–	–	–	–	–	–	–	–	Activity (Staphylococcus aureus [17]): Active; Activity (Staphylococcus aureus [18]): Active; Activity (Staphylococcus aureus [19]): 1.5 log10CFU/ml
